In ChEMBL document CHEMBL1129650, “Structure-activity relationships of novel hematoregulatory peptides” (1996):
Bridge positions count the residues as written; N and C are the ends. Square brackets hold non-standard residues; d marks the D form. Peptide text beside a SMILES is read from it. I, II: the chains in the order shown. pGlu = O=C1CC[C@@H](C(=O)O)N1

Tested on: C6
Assay: Relative potency for induction of Colony-Stimulating activity(CSA) of C6 stromal line.
Type: functional, Mus musculus
Design: reference not given here
Outline: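 Murine C6 stromal cells (or subclone C6.4) were grown to confluence in RPMI with 10% FBS, then switched to serum-free medium with peptide (initially 0.001–1000 ng/mL, log doses, duplicate wells). Exposure was 1 h at 37 °C, followed by washing, and conditioned supernatant was collected 24 h later. Supernatant (10–2.5% v/v) plus C57Bl/6 femoral marrow went into 0.3% agar with 15% FBS for 7 days. Colonies of >50 cells were counted in triplicate. EC50 was taken from the ascending curve and expressed relative to the reference peptide.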

| SMILES | Relative potency |
| --- | --- |
| NCCCC[C@H](NC(=O)[C@H](CC[C@H](NC(=O)[C@H](CC(=O)O)NC(=O)[C@H](CCC(=O)O)NC(=O)c1ccccn1)C(=O)N[C@@H](CCCCN)C(N)=O)NC(=O)[C@H](CC(=O)O)NC(=O)[C@H](CCC(=O)O)NC(=O)c1ccccn1)C(N)=O | 100 |
| NCCCC[C@H](NC(=O)[C@H](CCCC[C@H](NC(=O)[C@H](CC(=O)O)NC(=O)[C@H](CC(=O)O)NC(=O)[C@@H]1CCC(=O)N1)C(=O)N[C@@H](CCCCN)C(=O)O)NC(=O)[C@H](CC(=O)O)NC(=O)[C@H](CC(=O)O)NC(=O)[C@@H]1CCC(=O)N1)C(=O)O | 1 |
| NCCCC[C@@H](NC(=O)[C@H](CCCC[C@H](NC(=O)[C@H](CC(=O)O)NC(=O)[C@H](CCC(=O)O)NC(=O)[C@@H]1CCC(=O)N1)C(=O)N[C@H](CCCCN)C(=O)O)NC(=O)[C@H](CC(=O)O)NC(=O)[C@H](CCC(=O)O)NC(=O)[C@@H]1CCC(=O)N1)C(=O)O | <1e-06 |
| NCCCC[C@H](NC(=O)[C@H](CCC(=O)O)NC(=O)[C@@H]1CCC(=O)N1)C(=O)N[C@@H](CCCC[C@H](NC(=O)[C@H](CCCCN)NC(=O)[C@H](CCC(=O)O)NC(=O)[C@@H]1CCC(=O)N1)C(=O)N[C@@H](CC(=O)O)C(=O)O)C(=O)N[C@@H](CC(=O)O)C(=O)O | < 1e-06 |
| NC(=O)CC[C@H](NC(=O)[C@H](CC[C@H](NC(=O)[C@H](CO)NC(=O)[C@H](CO)NC(=O)c1ccccn1)C(=O)N[C@@H](CCC(N)=O)C(N)=O)NC(=O)[C@H](CO)NC(=O)[C@H](CO)NC(=O)c1ccccn1)C(N)=O | <1e-06 |
| NCCCC[C@H](NC(=O)[C@H](CCCC[C@H](NC(=O)[C@@H](CC(=O)O)NC(=O)[C@H](CCC(=O)O)NC(=O)[C@@H]1CCC(=O)N1)C(=O)N[C@@H](CCCCN)C(=O)O)NC(=O)[C@@H](CC(=O)O)NC(=O)[C@H](CCC(=O)O)NC(=O)[C@@H]1CCC(=O)N1)C(=O)O | <1e-06 |
| NCCCC[C@H](NC(=O)[C@H](CCCC[C@H](NC(=O)[C@H](CC(=O)O)NC(=O)[C@H](CO)NC(=O)c1ccccn1)C(=O)N[C@@H](CCCCN)C(=O)O)NC(=O)[C@H](CC(=O)O)NC(=O)[C@H](CO)NC(=O)c1ccccn1)C(=O)O | 100 |
| NCCCC[C@H](NC(=O)[C@H](CCCC[C@H](NC(=O)[C@H](CC(=O)O)NC(=O)[C@H](CO)NC(=O)[C@@H]1CCC(=O)N1)C(=O)N[C@@H](CCCCN)C(=O)O)NC(=O)[C@H](CC(=O)O)NC(=O)[C@H](CO)NC(=O)[C@@H]1CCC(=O)N1)C(=O)O | 10 |
| NCCCC[C@H](NC(=O)[C@H](CCCCC[C@H](NC(=O)[C@H](CC(=O)O)NC(=O)[C@H](CCC(=O)O)NC(=O)[C@@H]1CCC(=O)N1)C(=O)N[C@@H](CCCCN)C(=O)O)NC(=O)[C@H](CC(=O)O)NC(=O)[C@H](CCC(=O)O)NC(=O)[C@@H]1CCC(=O)N1)C(=O)O | <1e-06 |
| NCCCC[C@H](NC(=O)[C@H](CC[C@H](NC(=O)[C@H](CC(=O)O)NC(=O)[C@H](CO)NC(=O)c1ccccn1)C(=O)N[C@@H](CCCCN)C(=O)O)NC(=O)[C@H](CC(=O)O)NC(=O)[C@H](CO)NC(=O)c1ccccn1)C(=O)O | 10000 |
| CCCC[C@H](NC(=O)[C@H](CCCC[C@H](NC(=O)[C@H](C)NC(=O)[C@H](CO)NC(=O)c1ccccn1)C(=O)N[C@@H](CCCC)C(N)=O)NC(=O)[C@H](C)NC(=O)[C@H](CO)NC(=O)c1ccccn1)C(N)=O | <1e-06 |
| NCCCC[C@H](NC(=O)[C@H](CCCC[C@H](NC(=O)[C@H](CC(=O)O)NC(=O)[C@H](CCC(=O)O)NC(=O)C1CCCCC1)C(=O)N[C@@H](CCCCN)C(=O)O)NC(=O)[C@H](CC(=O)O)NC(=O)[C@H](CCC(=O)O)NC(=O)C1CCCCC1)C(=O)O | <1e-06 |
| NCCCC[C@H](NC(=O)[C@H](CCCC[C@H](NC(=O)[C@H](CC(=O)O)NC(=O)[C@H](CCC(=O)O)NC(=O)[C@@H]1CCC(=O)N1)C(=O)N[C@@H](CCCCN)C(N)=O)NC(=O)[C@H](CC(=O)O)NC(=O)[C@H](CCC(=O)O)NC(=O)[C@@H]1CCC(=O)N1)C(N)=O | 1 |
| NCCCC[C@H](NC(=O)[C@H](CCCC[C@H](NC(=O)[C@H](CC(=O)O)NC(=O)[C@H](CCC(=O)O)NC(=O)c1cccs1)C(=O)N[C@@H](CCCCN)C(=O)O)NC(=O)[C@H](CC(=O)O)NC(=O)[C@H](CCC(=O)O)NC(=O)c1cccs1)C(=O)O | <1e-06 |
| NCCCC[C@H](NC(=O)[C@H](CCC[C@H](NC(=O)[C@H](CC(=O)O)NC(=O)[C@H](CCC(=O)O)NC(=O)[C@@H]1CCC(=O)N1)C(=O)N[C@@H](CCCCN)C(=O)O)NC(=O)[C@H](CC(=O)O)NC(=O)[C@H](CCC(=O)O)NC(=O)[C@@H]1CCC(=O)N1)C(=O)O | < 1e-06 |
| NCCCC[C@H](NC(=O)[C@H](CCCC[C@H](NC(=O)[C@H](CCC(=O)O)NC(=O)[C@H](CCC(=O)O)NC(=O)[C@@H]1CCC(=O)N1)C(=O)N[C@@H](CCCCN)C(=O)O)NC(=O)[C@H](CCC(=O)O)NC(=O)[C@H](CCC(=O)O)NC(=O)[C@@H]1CCC(=O)N1)C(=O)O | 1 |
| NCCCC[C@H](NC(=O)[C@@H](CCCC[C@@H](NC(=O)[C@H](CC(=O)O)NC(=O)[C@H](CCC(=O)O)NC(=O)[C@@H]1CCC(=O)N1)C(=O)N[C@@H](CCCCN)C(=O)O)NC(=O)[C@H](CC(=O)O)NC(=O)[C@H](CCC(=O)O)NC(=O)[C@@H]1CCC(=O)N1)C(=O)O | <1e-06 |
| N=C(N)NCCC[C@@H](NC(=O)[C@H](CCCC[C@H](NC(=O)[C@H](CC(=O)O)NC(=O)[C@H](CCC(=O)O)NC(=O)[C@@H]1CCC(=O)N1)C(=O)N[C@H](CCCNC(=N)N)C(=O)O)NC(=O)[C@H](CC(=O)O)NC(=O)[C@H](CCC(=O)O)NC(=O)[C@@H]1CCC(=O)N1)C(=O)O | <1e-06 |
| NCCCC[C@H](NC(=O)[C@H](CCCC[C@H](NC(=O)[C@H](CC(=O)O)NC(=O)[C@H](CCC(=O)O)NC(=O)[C@@H]1CCCO1)C(=O)N[C@@H](CCCCN)C(=O)O)NC(=O)[C@H](CC(=O)O)NC(=O)[C@H](CCC(=O)O)NC(=O)[C@@H]1CCCO1)C(=O)O | <1e-06 |
| NCCCC[C@H](NC(=O)[C@H](CCCC[C@H](NC(=O)[C@H](CC(=O)O)NC(=O)[C@H](CCC(=O)O)NC(=O)[C@H]1CCC(=O)N1)C(=O)N[C@@H](CCCCN)C(=O)O)NC(=O)[C@H](CC(=O)O)NC(=O)[C@H](CCC(=O)O)NC(=O)[C@H]1CCC(=O)N1)C(=O)O | 0.0001 |
| NCCCC[C@H](NC(=O)[C@H](CC[C@H](NC(=O)[C@H](CC(=O)O)NC(=O)[C@H](CCC(=O)O)NC(=O)[C@@H]1CCC(=O)N1)C(=O)N[C@@H](CCCCN)C(=O)O)NC(=O)[C@H](CC(=O)O)NC(=O)[C@H](CCC(=O)O)NC(=O)[C@@H]1CCC(=O)N1)C(=O)O | 1000 |
| NCCCC[C@@H](CO)NC(=O)[C@H](CCCC[C@H](NC(=O)[C@H](CC(=O)O)NC(=O)[C@H](CCC(=O)O)NC(=O)[C@@H]1CCC(=O)N1)C(=O)N[C@H](CO)CCCCN)NC(=O)[C@H](CC(=O)O)NC(=O)[C@H](CCC(=O)O)NC(=O)[C@@H]1CCC(=O)N1 | <1e-06 |
| NCCCC[C@H](NC(=O)[C@H](CCCCCC[C@H](NC(=O)[C@H](CC(=O)O)NC(=O)[C@H](CCC(=O)O)NC(=O)[C@@H]1CCC(=O)N1)C(=O)N[C@@H](CCCCN)C(=O)O)NC(=O)[C@H](CC(=O)O)NC(=O)[C@H](CCC(=O)O)NC(=O)[C@@H]1CCC(=O)N1)C(=O)O | <1e-06 |
| NCCCC[C@H](NC(=O)[C@H](CSSC[C@H](NC(=O)[C@H](CC(=O)O)NC(=O)[C@H](CCC(=O)O)NC(=O)[C@@H]1CCC(=O)N1)C(=O)N[C@@H](CCCCN)C(=O)O)NC(=O)[C@H](CC(=O)O)NC(=O)[C@H](CCC(=O)O)NC(=O)[C@@H]1CCC(=O)N1)C(=O)O (I: [pGlu]EDCK-OH / II: [pGlu]EDCK-OH; disulfide I:4-II:4) | 0.01 |
| NCCCC[C@H](NC(=O)[C@H](CCCC[C@H](NC(=O)[C@H](CC(=O)O)NC(=O)[C@H](CCC(=O)O)NC(=O)c1ccc2ccccc2n1)C(=O)N[C@@H](CCCCN)C(=O)O)NC(=O)[C@H](CC(=O)O)NC(=O)[C@H](CCC(=O)O)NC(=O)c1ccc2ccccc2n1)C(=O)O | <1e-06 |
| NCCCC[C@H](NC(=O)[C@H](CCCC[C@H](NC(=O)[C@H](CC(=O)O)NC(=O)[C@H](CCC(=O)O)NC(=O)[C@@H]1CCC(=O)N1)C(=O)N[C@@H](CCCCN)C(=O)O)NC(=O)[C@H](CC(=O)O)NC(=O)[C@H](CCC(=O)O)NC(=O)[C@@H]1CCC(=O)N1)C(=O)O [GLASPIMOD] | 1 |
| NCCC[C@H](NC(=O)[C@H](CCCC[C@H](NC(=O)[C@H](CC(=O)O)NC(=O)[C@H](CCC(=O)O)NC(=O)[C@@H]1CCC(=O)N1)C(=O)N[C@@H](CCCN)C(=O)O)NC(=O)[C@H](CC(=O)O)NC(=O)[C@H](CCC(=O)O)NC(=O)[C@@H]1CCC(=O)N1)C(=O)O | <1e-06 |
